Laboratory results from paper PMC6287472 (International Journal for Parasitology: Drugs and Drug …, 2018).
“Also recorded” adds a separate entry of the source. Counter-ions that a name gives are not always drawn. Like-named read-outs stand apart in the source and are kept apart here.

Key:
[1] = target: T1, Sm.5HTRL (Schistosoma mansoni, UniProt A0A173FEI8); test: Sm.5HTRL cAMP luminescence; assay type: cell-based; conditions: for antagonist activity at Sm.5HTRL (in words): inhibition of 5-HT response, test compound up to 50 μM
T1 sequence (A0A173FEI8 1-547): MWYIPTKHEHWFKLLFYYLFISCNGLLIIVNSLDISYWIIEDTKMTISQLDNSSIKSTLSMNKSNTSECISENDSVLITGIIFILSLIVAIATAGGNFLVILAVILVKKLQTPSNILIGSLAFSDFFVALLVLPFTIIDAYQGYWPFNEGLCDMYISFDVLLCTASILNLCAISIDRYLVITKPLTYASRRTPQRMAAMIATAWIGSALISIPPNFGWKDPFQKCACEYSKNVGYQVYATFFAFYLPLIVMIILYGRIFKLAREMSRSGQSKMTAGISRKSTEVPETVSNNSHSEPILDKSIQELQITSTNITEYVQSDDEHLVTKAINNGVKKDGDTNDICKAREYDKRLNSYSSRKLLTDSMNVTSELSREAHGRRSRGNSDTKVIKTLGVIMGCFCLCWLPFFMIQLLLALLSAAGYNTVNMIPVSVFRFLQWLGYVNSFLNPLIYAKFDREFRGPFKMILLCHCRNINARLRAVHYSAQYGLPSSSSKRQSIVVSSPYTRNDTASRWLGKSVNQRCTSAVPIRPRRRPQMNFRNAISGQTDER
In short: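 Sm.5HTRL/GloSensor-22F stable HEK-293 cells, 2.5x10^4/well, in HBSS/HEPES (20 mM, pH 7.4), 0.1% BSA, 1 mg/mL D-luciferin. After 1 h at room temperature, IBMX 200 μM was added for 30 min. Test compound was added and read 45 min, then 500 nM serotonin was added and luminescence read another 45 min. IC50 came from concentration-inhibition curves; Ki was estimated by Cheng-Prusoff.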

[2] = tested on: adult S. mansoni; test: Adult schistosome mobility assay, antagonist; design: species or system Schistosoma mansoni; conditions: for inhibition of 5-HT evoked movement (in words): concentrations as high as 50 μM, serotonin 200 μM; for concentration inhibiting 5-HT evoked movement: 1 h incubation, then serotonin 200 μM
In short: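 Adult worms were recovered 49 days after cercarial infection of female Swiss Webster mice (NMRI strain parasite). They were kept overnight at 37 °C/5% CO2 in RPMI 1640 with HEPES 25 mM, 5% heat-inactivated FBS and pen-strep. Males (4–5/well) were incubated 1 h in test compound, then serotonin 200 μM was added. One-minute videos at 4 frames/s were analysed for movement; mean ± standard error, ≥3 independent experiments.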

[3] = target: T1, Sm.5HTRL; conditions: ref Chan et al., cited from earlier work
[4] = target: T1, Sm.5HTRL; test: Sm.5HTRL cAMP luminescence; assay type: cell-based; conditions: for Emax: read-out: Sm.5HTRL Emax (normalized to 5-HT)
In short: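 HEK-293 cells stably carrying the GloSensor-22F cAMP reporter and codon-optimised Sm.5HTRL (pcDNA3.1), selected with hygromycin (200 μg/mL) and G418 (400 μg/mL), plated 2.5x10^4 cells/well the day before. Assay buffer was HBSS/HEPES (20 mM, pH 7.4), 0.1% BSA, D-luciferin 1 mg/mL. Cells were equilibrated 1 h at room temperature, then IBMX 200 μM for 30 min. Luminescence was read 45 min after test compound; Emax was taken relative to 5-HT.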

[5] = tested on: adult S. mansoni; conditions: previous work; ref Chan et al., 2016c; cited from earlier work
[6] = tested on: human 5-HT7 receptor; conditions: cited from earlier work
[7] = tested on: adult S. mansoni; test: Adult schistosome mobility assay, agonist; design: species or system Schistosoma mansoni; conditions: adult male worms ex vivo; for increase in worm movement: 5 min incubation
In short: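 Adult worms came from female Swiss Webster mice 49 days after infection with NMRI-strain cercariae. They were washed in RPMI 1640 with HEPES 25 mM, 5% heat-inactivated FBS and pen-strep, then cultured overnight at 37 °C/5% CO2. Males (4–5/well, 3 mL) were exposed to test compound for 5 min. Movement was filmed for 1 min at 4 frames/s and quantified by image analysis; mean ± standard error, ≥3 independent experiments.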

[8] = tested on: mammalian 5-HT7 receptors; conditions: cited from earlier work
[9] = target: T1, Sm.5HTRL; conditions: ref Chan et al., 2018; cited from earlier work
[10] = tested on: HEK-293 cells expressing the GloSensor-22F reporter alone; test: Counter-screen on parental GloSensor-22F cell line lacking Sm.5HTRL; assay type: cell-based; conditions: agonists at 10 μM
In short: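 Counter-screen used HEK-293 cells stably expressing the GloSensor-22F cAMP reporter without Sm.5HTRL, plated 2.5x10^4 cells/well the day before. Assay buffer was HBSS/HEPES (20 mM, pH 7.4), 0.1% BSA, 1 mg/mL D-luciferin. Cells were equilibrated 1 h at room temperature, then IBMX 200 μM added for 30 min. Test compound was added and luminescence read for 45 min.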

[11] = ref Bard et al., 1993, Shen et al.
[12] = pKi, estimated using the Cheng-Prusoff equation, inhibition of 500 nM 5-HT

COc1cc2c(cc1OC)[C@H]1Cc3ccc(OC)c(OC)c3CN1CC2 [D-Rotundine]
antagonist activity at Sm.5HTRL (in words) [1]: inactive | inhibition of 5-HT evoked movement (in words) [2]: no inhibition

COc1ccc(CC2c3cc(OC)c(OC)cc3CCN2C)cc1OC (centres unmarked) [Laudanosine]
antagonist activity at Sm.5HTRL (in words) [1]: None of these showed any inhibition

COc1cc2c(cc1OC)-c1cc3ccc(OC)c(OC)c3c[n+]1CC2 [Palmatine]
antagonist activity at Sm.5HTRL (in words) [1]: inactive | inhibition of 5-HT evoked movement (in words) [2]: no inhibition

CC1CCN(CC[C@H]2CCCN2S(=O)(=O)c2cccc(O)c2)CC1 [SB-269970]
activity at Sm.5HTRL (in words) ([3]; 2016c): inactive

COc1ccc(Cc2nccc3cc(OC)c(OC)cc23)cc1OC [Papaverine]
antagonist activity at Sm.5HTRL (in words) [1]: None of these showed any inhibition

NCCc1c[nH]c2ccccc12 [Tryptamine]
agonist activity at Sm.5HTRL (in words) [4]: negligible activity

C=CCN(CC=C)CCc1c[nH]c2ccc(OC)cc12 [5-MeO-DALT, N,N-diallyl-5-methoxytryptamine]
agonist activity at Sm.5HTRL (in words) [4]: inactive

COc1cc2c3c(c1O)-c1ccccc1CC3N(C)CC2 (centres unmarked) [compound 785177]
concentration inhibiting 5-HT evoked movement [2]: 1 to 10 µM

COc1cc2c(cc1OC)[C@@H]1Cc3ccc(OC)c(OC)c3CN1CC2 [L-Rotundine]
antagonist activity at Sm.5HTRL (in words) [1]: active | concentration inhibiting 5-HT evoked movement [2]: ≥ 1 µM

COc1cc2c(cc1OC)C1Cc3ccc(OC)c(OC)c3CN1CC2 (centres unmarked) [D,L Rotundine]
activity at Sm.5HTRL (in words) ([3]; 2016c, listed as D/L-rotundine): antagonist | activity at Sm.5HTRL (in words) ([3]; 2016c, listed as rotundine): potent antagonists | effect on movement of adult worms (in words) [5]: inhibited movement of adult worms | Ki [1]: 0.0631 µM

NCCc1c[nH]c2ccc(C(N)=O)cc12 [5-Carboxamidotryptamine]
agonist activity at Sm.5HTRL (in words) ([4]; listed as 5-CT): inactive | activity at human 5-HT7 receptor (in words) ([6]; ref Plassat et al., 1993): full agonists | effect on worm movement (in words) [7]: did not stimulate movement | activity at mammalian 5-HT7 receptors (in words) [8, 11]: potent full agonists

COc1cc2c(cc1OC)CN1CCc3cc(OC)c(OC)cc3[C@@H]1C2 [d-Xylopinine]
antagonist activity at Sm.5HTRL (in words) [1]: decreased potency | times less potent than rotundine at Sm.5HTRL ([1]; relative to rotundine): ~10

COc1ccc(C(=O)c2nccc3cc(OC)c(OC)cc23)cc1OC [Papaveraldine]
antagonist activity at Sm.5HTRL (in words) [1]: None of these showed any inhibition

COc1cc2c3c(cc4ccccc4c3c1OC)N(C)CC2 [dehydronuciferine]
antagonist activity at Sm.5HTRL (in words) [1]: inactive

CCCN1CCc2cccc3c2[C@H]1Cc1ccc2c(c1-3)OCO2 [(-)-MDO-NPA hydrochloride]
Ki [1, 12]: 0.1 µM

NCCc1c[nH]c2ccc(Br)cc12 [5-Bromotryptamine]
agonist activity at Sm.5HTRL (in words) [4]: partial agonist activity

COc1cc2c(cc1OC)-c1c(OC)c(OC)cc3c1[C@H](C2)N(C)CC3 [D-glaucine]
activity at Sm.5HTRL (in words) ([3]; 2016a): Sm.5HTRL antagonists | antagonist activity at Sm.5HTRL (in words) [1]: potent antagonists | Ki [1, 12]: 0.158 µM

COc1cc2cc3c4c(cc(OC)c(OC)c4c2cc1OC)CCN3C [Dehydroglaucine]
antagonist activity at Sm.5HTRL (in words) [1]: inactive

CN1C[C@H](C(=O)N[C@]2(C)O[C@@]3(O)[C@@H]4CCCN4C(=O)[C@H](Cc4ccccc4)N3C2=O)C=C2c3cccc4[nH]cc(c34)C[C@H]21 [ergotamine]
activity at human 5-HT7 receptor (in words) ([6]; ref Wacker et al., 2013): potent antagonist | activity at Sm.5HTRL (in words) [9]: full agonist

Cc1ccc2[nH]cc(CCN)c2c1 [5-methyltryptamine]
agonist activity at Sm.5HTRL (in words) [4]: partial agonist activity | effect on worm movement (in words) [7]: stimulated movement, but only at high concentrations in the hundreds of micromolar

CNCCc1c[nH]c2ccc(O)cc12 [N-methylserotonin]
EC50 [4]: 0.154 ± 0.011 µM | Emax [4]: 113 ± 28% | effect on worm movement (in words) [7]: full agonist | increase in worm movement [7]: 252 ± 9% | activity at mammalian 5-HT7 receptors (in words) ([8]; ref Powell et al., 2008): full agonist

COc1ccc2[nH]cc(CCN)c2c1 [5-methoxytryptamine]
agonist activity at Sm.5HTRL (in words) ([4]; listed as 5-MeOT): inactive; also recorded: did not potently activate | activity at human 5-HT7 receptor (in words) ([6]; ref Plassat et al., 1993): full agonists | effect on worm movement (in words) [7]: stimulated movement | effect on worm movement (in words) ([7]; listed as 5-MeOT): potently stimulated movement | activity at mammalian 5-HT7 receptors (in words) [8, 11]: potent full agonists

c1cc2c(c3c1CC1c4cc5c(cc4CCN1C3)OCO5)OCO2 (centres unmarked) [Tetrahydrocoptisine]
antagonist activity at Sm.5HTRL (in words) [1]: loss of activity | antagonist activity at Sm.5HTRL (in words) ([1]; listed as tetrahydrocopsitine): inactive

CN(C)CCc1c[nH]c2ccc(O)cc12 [Bufotenine]
EC50 [4]: 2.4 ± 0.2 µM | Emax [4]: 99 ± 34%

COc1cc2c3c(c1OC)-c1ccccc1C[C@H]3N(C)CC2 [L-Nuciferine]
activity at Sm.5HTRL (in words) ([3]; 2016a): potent antagonists; also recorded: Sm.5HTRL antagonists | antagonist activity at Sm.5HTRL (in words) [1]: potent antagonists | Ki [1, 12]: 0.0794 µM

COc1ccc2[nH]cc(CCN(C)C)c2c1 [5-MeO-DMT, 5-methoxy-N,N-dimethyltryptamine]
agonist activity at Sm.5HTRL (in words) [4]: inactive

CN(C)CCc1c[nH]c2ccccc12 [DMT, N,N-Dimethyltryptamine]
agonist activity at Sm.5HTRL (in words) [4]: inactive | effect on worm movement (in words) [7]: no effect on worm movement

NCCc1c[nH]c2ccc(O)cc12 [Serotonin]
EC50 [4]: 0.094 ± 0.018 µM | increase in worm movement [7]: 224 ± 17% | activity in cells expressing the GloSensor-22F reporter alone (in words) [10]: not observed

COc1ccc2c(c1OC)CN1CCc3cc4c(cc3[C@@H]1C2)OCO4 [Canadine]
antagonist activity at Sm.5HTRL (in words) [1]: loss of activity; also recorded: inactive

CNCCc1c[nH]c2ccccc12 [N-Methyltryptamine]
agonist activity at Sm.5HTRL (in words) [4]: inactive

COc1cc2c(cc1O)C[C@H]1c3c(cc(O)c(OC)c3-2)CCN1C [Boldine]
activity at Sm.5HTRL (in words) ([3]; 2016a): Sm.5HTRL antagonists | antagonist activity at Sm.5HTRL (in words) [1]: potent antagonists

COc1cc2c3c(c1OC)-c1cc4c(cc1CC3N(C)CC2)OCO4 (centres unmarked) [nantenine]
antagonist activity at Sm.5HTRL (in words) [1]: potent antagonists
